Data reported in ChEMBL document CHEMBL2440088, “A synthetic compound, 4-acetyl-3-methyl-6-(3,4,5-trimethoxyphenyl)pyrano[3,4-c]pyran-1,8-dione, ameliorates ovalbumin-induced asthma” (Bioorg Med Chem, 2013).
One block for each molecule: values may come before it. Activity calls are given as the source filed them. The rule behind the calls is not given here.

Legend:
Mus musculus [1] = experiment: Antiinflammatory activity in ovalbumin-sensitized Balb/c mouse asthma model model assessed as reduction of goblet cell hyperplasia in lungs at 1 mg/kg, po by PAS staining; type: functional, organism-based; parameters: dose 1 mg/kg
Method in brief: (§1)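 Male Balb/c mice, 6 weeks old and 20-25 g, n = 6 per group, were sensitized ip on days 0 and 14 with 100 μg OVA precipitated with 20 mg aluminum hydroxide in 200 μl PBS. They were challenged intranasally with 1% OVA in 50 μl PBS on days 15, 17, 19, 21, 23 and 25, and sacrificed on day 27.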

Mus musculus [2] = experiment: Antiinflammatory activity in ovalbumin-sensitized Balb/c mouse asthma model model assessed as reduction of eosinophils, neutrophils, lymphocytes, and macrophages level in BAL fluid at 1 mg/kg, po; type: functional, organism-based; parameters: dose 1 mg/kg; method in brief: as §1
Mus musculus [3] = experiment: Antiinflammatory activity in ovalbumin-sensitized Balb/c mouse asthma model model assessed as reduction in methacholine-induced airway hyperresponsiveness at 1 mg/kg, po; type: functional, organism-based; parameters: dose 1 mg/kg
Method in brief: (§2)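 AHR was read in OVA-sensitized/challenged Balb/c mice (n = 6 per group) 24 h after the final allergen challenge, by barometric whole-body plethysmography. A 3 min baseline came first, then inhalation of methacholine at 50 or 100 mg ml⁻¹, with the read-out as enhanced pause (Penh).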

Mus musculus [4] = experiment: Antiinflammatory activity in ovalbumin-sensitized Balb/c mouse asthma model model assessed as reduction of eosinophils infiltration in lungs at 10 mg/kg, ip by hematoxylin and eosin staining; type: functional, organism-based; parameters: dose 10 mg/kg; method in brief: as §1
[5] = target: Transcription factor p65 (Homo sapiens) (UniProt Q04206); experiment: Inhibition of TNFalpha/IL4/IL1-beta-induced NFkappaB p65 nuclear translocation in human A549 cells at 50 uM after 15 mins by Western blotting analysis; type: cell-based; details: in the assay text read “after 1 hr” for “after 15 mins”
Method in brief: (§3)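 Nuclear extracts were western blotted for p65 or phospho-STAT6, with bands normalized to PCNA by densitometry over three experiments.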

A549 [6] = experiment: Cytotoxicity against human A549 cells assessed as cell viability at 50 uM after 24 hrs by MTS assay; type: cell-based; details: a549, 24 h
Method in brief: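 A549 cells were seeded at 2×10⁴ cells per well and grown 24 h at 37 °C, then exposed to 0, 5, 10 or 50 μM for 24 h. MTS reagent was added for a further 4 h and absorbance read at 490 nm; assays were run in triplicate.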

[7] = target: T1, Signal transducer and activator of transcription 6 (Homo sapiens) (UniProt P42226); experiment: Inhibition of TNFalpha/IL4/IL1-beta-induced STAT6 phosphorylation in human A549 cells at 50 uM after 15 mins by Western blotting analysis; type: cell-based; details: in the assay text read “after 1 hr” for “after 15 mins”; method in brief: as §3
T1 sequence (whole entry): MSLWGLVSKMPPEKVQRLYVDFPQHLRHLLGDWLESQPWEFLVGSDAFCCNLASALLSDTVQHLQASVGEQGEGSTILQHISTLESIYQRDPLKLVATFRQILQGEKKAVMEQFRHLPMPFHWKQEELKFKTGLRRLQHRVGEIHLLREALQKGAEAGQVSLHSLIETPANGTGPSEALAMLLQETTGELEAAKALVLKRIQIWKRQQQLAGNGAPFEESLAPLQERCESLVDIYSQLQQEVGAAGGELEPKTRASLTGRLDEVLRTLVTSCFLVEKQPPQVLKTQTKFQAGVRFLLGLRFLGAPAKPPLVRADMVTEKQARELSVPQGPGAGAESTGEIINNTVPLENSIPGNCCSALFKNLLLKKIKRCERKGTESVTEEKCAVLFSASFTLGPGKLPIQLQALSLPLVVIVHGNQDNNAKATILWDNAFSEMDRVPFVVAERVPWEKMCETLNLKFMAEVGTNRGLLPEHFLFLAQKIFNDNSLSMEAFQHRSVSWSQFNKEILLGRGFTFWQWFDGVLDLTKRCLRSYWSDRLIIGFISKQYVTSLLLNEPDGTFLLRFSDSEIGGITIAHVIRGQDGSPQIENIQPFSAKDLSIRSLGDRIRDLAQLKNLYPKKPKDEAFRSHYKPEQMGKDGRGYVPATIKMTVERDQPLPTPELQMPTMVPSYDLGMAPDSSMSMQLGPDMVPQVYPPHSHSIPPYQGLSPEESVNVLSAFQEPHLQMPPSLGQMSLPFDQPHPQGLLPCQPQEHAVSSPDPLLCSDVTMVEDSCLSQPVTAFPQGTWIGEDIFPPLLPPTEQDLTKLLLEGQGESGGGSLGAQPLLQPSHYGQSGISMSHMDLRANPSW

A549 [8] = experiment: Inhibition of TNFalpha/IL4/IL1-beta-induced CCL11 secretion in human A549 cells at 5 uM treated 1 hr before TNFalpha/IL4/IL1-beta stimulation measured after 24 hrs by ELISA; type: functional
Method in brief: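 Confluent A549 cells were held in serum-free RPMI for 24 h, pretreated 1 h with 0-50 μM, then stimulated with IL-1β (10 ng ml⁻¹), TNF-α (100 ng ml⁻¹) and IL-4 (100 ng ml⁻¹) for 24 h. Eotaxin in the supernatant was measured by ELISA; three independent experiments were run.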

Mus musculus [9] = experiment: Antiinflammatory activity in ovalbumin-sensitized Balb/c mouse asthma model model assessed as reduction of airway smooth muscle thickness in lungs at 10 mg/kg, ip by IHC staining; type: functional, organism-based; parameters: dose 10 mg/kg; details: Muscle tissue; method in brief: as §1
Mus musculus [10] = experiment: Antiinflammatory activity in ovalbumin-sensitized Balb/c mouse asthma model model assessed as reduction of goblet cell hyperplasia in lungs at 10 mg/kg, ip by PAS staining; type: functional, organism-based; parameters: dose 10 mg/kg; method in brief: as §1
Mus musculus [11] = experiment: Antiinflammatory activity in ovalbumin-sensitized Balb/c mouse asthma model model assessed as reduction in IgE level in serum at 10 mg/kg, ip after 48 hrs of last dose by ELISA; type: functional, organism-based; parameters: dose 10 mg/kg; method in brief: as §1
Mus musculus [12] = experiment: Antiinflammatory activity in ovalbumin-sensitized Balb/c mouse asthma model model assessed as reduction in methacholine-induced airway hyperresponsiveness at 10 mg/kg, ip; type: functional, organism-based; parameters: dose 10 mg/kg; method in brief: as §2
Mus musculus [13] = experiment: Antiinflammatory activity in ovalbumin-sensitized Balb/c mouse asthma model model assessed as reduction of eosinophils, neutrophils, lymphocytes, and macrophages level in BAL fluid at 10 mg/kg, ip; type: functional, organism-based; parameters: dose 10 mg/kg; method in brief: as §1

Chain of Transcription factor p65 (Homo sapiens) (Q04206 whole entry): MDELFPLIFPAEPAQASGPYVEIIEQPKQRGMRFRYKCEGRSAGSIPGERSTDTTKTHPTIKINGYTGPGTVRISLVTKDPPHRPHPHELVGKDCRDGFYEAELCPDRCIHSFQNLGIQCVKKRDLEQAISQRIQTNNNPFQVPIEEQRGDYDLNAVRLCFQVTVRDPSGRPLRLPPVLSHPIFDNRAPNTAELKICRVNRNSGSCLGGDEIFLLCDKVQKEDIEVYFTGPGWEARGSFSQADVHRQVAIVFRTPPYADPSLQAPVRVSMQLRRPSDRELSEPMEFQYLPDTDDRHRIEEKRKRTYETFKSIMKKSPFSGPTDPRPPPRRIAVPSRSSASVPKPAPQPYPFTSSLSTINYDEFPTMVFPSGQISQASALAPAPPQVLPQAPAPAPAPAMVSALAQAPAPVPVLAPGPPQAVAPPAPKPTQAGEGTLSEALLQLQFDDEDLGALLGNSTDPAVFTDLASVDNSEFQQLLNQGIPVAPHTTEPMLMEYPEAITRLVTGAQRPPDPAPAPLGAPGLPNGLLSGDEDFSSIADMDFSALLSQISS

Compound: C[C@@H]1C[C@H]2[C@@H]3CCC4=CC(=O)C=C[C@]4(C)[C@@]3(F)[C@@H](O)C[C@]2(C)[C@@]1(O)C(=O)CO
Activity (Mus musculus [1]): Active
Activity (Mus musculus [2]): Active
Activity (Mus musculus [3]): Active

inhibition [5]: inactive
inhibition [7]: Active
Compound: COc1cc(-c2cc3c(C(C)=O)c(C)oc(=O)c3c(=O)o2)cc(OC)c1OC
Activity (Mus musculus [4]): Active
Activity (A549 [6]): Non-toxic
inhibition at 5 µM (A549 [8]): 75%
Activity (Mus musculus [9]): Active
Activity (Mus musculus [10]): Active
Activity (Mus musculus [11]): Active
Activity (Mus musculus [12]): Active
Activity (Mus musculus [13]): Active
